# In ChEMBL document CHEMBL4339195, “Di-aryl Sulfonamide Motif Adds π-Stacking Bulk in Negative Allosteric Modulators of the NMDA Receptor” (ACS Med Chem Lett, 2019):
# Columns and labels:
# [1] = species: Rattus norvegicus; assay: Negative allosteric modulation of rat GABAA alpha1beta2gamma2S expressed in Xenopus laevis oocytes assessed as inhibition of GABA-induced current response at 30 uM at -40 mV holding potential by two-electrode voltage clamp method relative to GABA alone; type: cell-based
# Summary of the method: (§1)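 Oocyte two-electrode voltage clamp at -40 mV holding. Test compound co-applied with agonist; response given as percent of the mean of control and recovery currents to agonist alone. Agonists: 100 µM glutamate (AMPA, kainate), 100 µM GABA (GABA receptors), 100 µM glycine (glycine receptor), 100 µM serotonin (5-HT3A), 9 µM ATP (P2X), 1 µM acetylcholine (nicotinic).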
# [2] = target: T1, Ionotropic glutamate receptor NMDA 1/2D (Rattus norvegicus) (UniProt P35439+Q62645); assay: Potency index, ratio of NP11999 IC50 to test compound IC50 for negative allosteric modulation of recombinant rat GluN1/GluN2D expressed in Xenopus laevis oocytes assessed as inhibition of glutamate/glycine-induced current response; type: cell-based
# [3] = target: T2, Glycine receptor subunit alpha-1 (Rattus norvegicus) (UniProt P07727); assay: Negative allosteric modulation of rat glycine alpha1 expressed in Xenopus laevis oocytes assessed as inhibition of glycine-induced current response at 30 uM at -40 mV holding potential by two-electrode voltage clamp method relative to glycine alone; type: cell-based; summary of the method: as §1
# T2 sequence (whole entry): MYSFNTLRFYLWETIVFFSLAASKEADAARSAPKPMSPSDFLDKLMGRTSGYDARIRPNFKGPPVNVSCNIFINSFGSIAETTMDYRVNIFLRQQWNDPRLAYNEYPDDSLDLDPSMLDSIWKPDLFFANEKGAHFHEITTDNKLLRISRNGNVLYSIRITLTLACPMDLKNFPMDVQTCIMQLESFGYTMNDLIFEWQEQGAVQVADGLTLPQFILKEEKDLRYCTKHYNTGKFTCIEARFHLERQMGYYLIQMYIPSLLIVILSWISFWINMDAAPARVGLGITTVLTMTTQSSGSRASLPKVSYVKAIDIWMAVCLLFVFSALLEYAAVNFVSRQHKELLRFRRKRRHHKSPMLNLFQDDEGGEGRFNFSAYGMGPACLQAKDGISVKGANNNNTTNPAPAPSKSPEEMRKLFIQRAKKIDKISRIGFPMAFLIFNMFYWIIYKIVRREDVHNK
# [4] = test system: Glutamate receptor 4 (Homo sapiens), P48058 [L505Y]; assay: Negative allosteric modulation of human GluA4 L505Y mutant expressed in Xenopus laevis oocytes assessed as inhibition of glutamate-induced current response at 30 uM at -40 mV holding potential by two-electrode voltage clamp method relative to glutamate alone; type: cell-based; summary of the method: as §1
# [5] = target: Glutamate NMDA receptor; Grin1/Grin2b (Rattus norvegicus, UniProt P35439+Q00960); assay: Negative allosteric modulation of recombinant rat GluN1/GluN2B expressed in Xenopus laevis oocytes assessed as inhibition of glutamate/glycine-induced current response at -40 mV holding potential by two-electrode voltage clamp method; type: cell-based
# Summary of the method: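 Oocytes recorded while the drug is co-applied with a maximally effective 100 µM glutamate plus 30 µM glycine. Response is expressed as percent of the glutamate/glycine control. IC50 comes from a Hill fit to the average composite concentration-response curve. 8-16 oocytes from 2-3 frogs per compound and receptor.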
# [6] = target: Glutamate receptor ionotropic, kainate 2 (Rattus norvegicus) (UniProt P42260); assay: Negative allosteric modulation of rat GluK2 expressed in Xenopus laevis oocytes assessed as inhibition of glutamate-induced current response at 30 uM at -40 mV holding potential in presence of concanavalin A by two-electrode voltage clamp method relative to glutamate alone; type: cell-based; summary of the method: as §1
# [7] = target: Glutamate receptor 1 (Rattus norvegicus) (UniProt P19490); assay: Negative allosteric modulation of recombinant rat GluA1 expressed in Xenopus laevis oocytes assessed as inhibition of glutamate-induced current response at 30 uM at -40 mV holding potential by two-electrode voltage clamp method relative to glutamate alone; type: cell-based; summary of the method: as §1
# [8] = target: Glutamate NMDA receptor; Grin1/Grin2a (Rattus norvegicus) (UniProt P35439+Q00959); assay: Negative allosteric modulation of recombinant rat GluN1/GluN2A expressed in Xenopus laevis oocytes assessed as residual glutamate/glycine-induced current response at 30 uM at -40 mV holding potential by two-electrode voltage clamp method relative to glutamate/glycine
# [9] = species: Homo sapiens; assay: Negative allosteric modulation of human GluA2 R607Q mutant expressed in Xenopus laevis oocytes assessed as inhibition of glutamate-induced current response at 30 uM at -40 mV holding potential by two-electrode voltage clamp method relative to glutamate alone; type: cell-based; summary of the method: as §1
# [10] = target: Glutamate NMDA receptor; Grin1/Grin2c (Rattus norvegicus) (UniProt P35439+Q00961); assay: Negative allosteric modulation of recombinant rat GluN1/GluN2C expressed in Xenopus laevis oocytes assessed as inhibition of glutamate/glycine-induced current response at saturated concentration at -40 mV holding potential by two-electrode voltage clamp method relative to glutamate/glycine; type: cell-based
# Summary of the method: (§2)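 Hill fit of the composite concentration-response curve in oocytes, with agonist 100 µM glutamate plus 30 µM glycine. Residual response in saturating compound is either fixed at 0 or fitted. 8-16 oocytes from 2-3 frogs.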
# [11] = species: Rattus norvegicus; assay: Negative allosteric modulation of rat GABAA rho expressed in Xenopus laevis oocytes assessed as inhibition of GABA-induced current response at 30 uM at -40 mV holding potential by two-electrode voltage clamp method relative to GABA alone; type: cell-based; summary of the method: as §1
# [12] = target: T1, Ionotropic glutamate receptor NMDA 1/2D (Rattus norvegicus); assay: Negative allosteric modulation of recombinant rat GluN1/GluN2D expressed in Xenopus laevis oocytes assessed as inhibition of glutamate/glycine-induced current response at saturated concentration at -40 mV holding potential by two-electrode voltage clamp method relative to glutamate/glycine; type: cell-based; summary of the method: as §2
# [13] = target: CHRNA1/CHRNB1/CHRNG/CHRND (Rattus norvegicus) (UniProt P25109+P25108+P25110+P18916); assay: Negative allosteric modulation of rat alpha1betagammadelta nACHR expressed in Xenopus laevis oocytes assessed as inhibition of acetylcholine-induced current response at 30 uM at -40 mV holding potential by two-electrode voltage clamp method relative to acetylcholine alone; type: cell-based; summary of the method: as §1
# [14] = target: P2X receptor (Homo sapiens) (UniProt P51575+Q99571+Q9UBL9+O15547+P56373+Q99572+Q93086); assay: Negative allosteric modulation of human P2X expressed in Xenopus laevis oocytes assessed as inhibition of ATP-induced current response at 30 uM at -40 mV holding potential by two-electrode voltage clamp method relative to ATP alone; type: cell-based; summary of the method: as §1
# Glutamate NMDA receptor; Grin1/Grin2b, sequence (Q00960 whole entry, other chains not shown): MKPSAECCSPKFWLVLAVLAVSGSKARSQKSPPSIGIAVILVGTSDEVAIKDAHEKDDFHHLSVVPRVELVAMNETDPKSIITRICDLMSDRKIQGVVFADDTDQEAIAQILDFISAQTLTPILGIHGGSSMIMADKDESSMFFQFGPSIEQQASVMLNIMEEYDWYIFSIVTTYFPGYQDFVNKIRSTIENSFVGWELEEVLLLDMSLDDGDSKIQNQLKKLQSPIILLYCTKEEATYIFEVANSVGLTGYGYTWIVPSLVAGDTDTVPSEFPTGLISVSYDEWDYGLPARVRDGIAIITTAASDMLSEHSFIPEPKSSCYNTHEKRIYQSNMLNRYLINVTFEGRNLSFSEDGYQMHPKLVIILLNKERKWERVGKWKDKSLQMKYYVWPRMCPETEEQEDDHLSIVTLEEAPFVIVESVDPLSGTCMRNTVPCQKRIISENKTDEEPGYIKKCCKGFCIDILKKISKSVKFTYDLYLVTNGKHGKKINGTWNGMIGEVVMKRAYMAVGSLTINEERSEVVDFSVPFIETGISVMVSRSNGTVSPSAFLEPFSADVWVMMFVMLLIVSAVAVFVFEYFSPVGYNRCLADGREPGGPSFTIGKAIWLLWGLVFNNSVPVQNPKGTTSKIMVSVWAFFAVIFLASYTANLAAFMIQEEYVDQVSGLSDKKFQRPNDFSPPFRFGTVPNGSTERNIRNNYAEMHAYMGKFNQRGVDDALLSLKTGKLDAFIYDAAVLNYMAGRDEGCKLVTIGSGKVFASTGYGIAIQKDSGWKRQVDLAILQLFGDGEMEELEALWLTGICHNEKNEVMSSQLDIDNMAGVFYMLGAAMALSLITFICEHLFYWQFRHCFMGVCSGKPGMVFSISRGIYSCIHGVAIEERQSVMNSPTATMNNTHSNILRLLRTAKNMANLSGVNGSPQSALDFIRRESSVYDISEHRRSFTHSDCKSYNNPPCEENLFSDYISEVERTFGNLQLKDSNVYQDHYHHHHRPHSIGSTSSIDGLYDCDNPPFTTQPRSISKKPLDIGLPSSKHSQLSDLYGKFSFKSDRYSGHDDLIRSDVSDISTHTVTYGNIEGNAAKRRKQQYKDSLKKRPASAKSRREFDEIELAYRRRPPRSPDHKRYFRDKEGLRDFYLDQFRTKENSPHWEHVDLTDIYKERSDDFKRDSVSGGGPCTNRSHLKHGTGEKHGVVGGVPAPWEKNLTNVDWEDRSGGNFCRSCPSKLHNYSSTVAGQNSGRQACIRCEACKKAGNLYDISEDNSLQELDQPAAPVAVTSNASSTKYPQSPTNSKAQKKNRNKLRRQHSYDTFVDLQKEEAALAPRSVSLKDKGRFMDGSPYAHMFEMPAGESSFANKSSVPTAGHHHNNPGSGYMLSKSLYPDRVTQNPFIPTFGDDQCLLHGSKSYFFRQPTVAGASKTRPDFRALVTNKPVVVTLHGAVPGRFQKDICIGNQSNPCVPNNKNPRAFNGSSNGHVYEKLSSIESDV
# Glutamate receptor 1 (Rattus norvegicus), sequence (P19490 whole entry): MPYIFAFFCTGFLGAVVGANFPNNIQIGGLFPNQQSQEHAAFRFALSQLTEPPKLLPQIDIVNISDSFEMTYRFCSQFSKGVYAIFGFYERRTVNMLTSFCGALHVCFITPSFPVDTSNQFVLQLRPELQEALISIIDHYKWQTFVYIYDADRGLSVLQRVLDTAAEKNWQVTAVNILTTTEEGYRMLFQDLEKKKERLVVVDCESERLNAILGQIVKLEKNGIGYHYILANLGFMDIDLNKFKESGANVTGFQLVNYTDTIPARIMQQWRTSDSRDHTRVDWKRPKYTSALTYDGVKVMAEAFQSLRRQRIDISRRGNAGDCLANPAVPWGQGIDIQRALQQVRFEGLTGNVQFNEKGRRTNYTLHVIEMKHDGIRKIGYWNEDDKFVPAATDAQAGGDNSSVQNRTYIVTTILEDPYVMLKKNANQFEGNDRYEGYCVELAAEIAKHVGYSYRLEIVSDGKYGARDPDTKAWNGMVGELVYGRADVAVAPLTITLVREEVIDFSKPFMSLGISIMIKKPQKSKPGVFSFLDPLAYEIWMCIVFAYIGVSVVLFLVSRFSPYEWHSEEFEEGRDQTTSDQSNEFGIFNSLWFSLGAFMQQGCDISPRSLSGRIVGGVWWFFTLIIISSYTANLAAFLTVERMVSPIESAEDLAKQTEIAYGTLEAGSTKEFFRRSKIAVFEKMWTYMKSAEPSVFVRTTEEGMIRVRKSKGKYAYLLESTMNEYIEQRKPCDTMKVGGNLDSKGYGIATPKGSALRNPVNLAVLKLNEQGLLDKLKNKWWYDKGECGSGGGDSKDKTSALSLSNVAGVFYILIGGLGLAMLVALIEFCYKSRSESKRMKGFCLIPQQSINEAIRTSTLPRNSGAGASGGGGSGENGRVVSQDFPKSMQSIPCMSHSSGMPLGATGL
# Glutamate receptor ionotropic, kainate 2 (Rattus norvegicus), sequence (P42260 whole entry): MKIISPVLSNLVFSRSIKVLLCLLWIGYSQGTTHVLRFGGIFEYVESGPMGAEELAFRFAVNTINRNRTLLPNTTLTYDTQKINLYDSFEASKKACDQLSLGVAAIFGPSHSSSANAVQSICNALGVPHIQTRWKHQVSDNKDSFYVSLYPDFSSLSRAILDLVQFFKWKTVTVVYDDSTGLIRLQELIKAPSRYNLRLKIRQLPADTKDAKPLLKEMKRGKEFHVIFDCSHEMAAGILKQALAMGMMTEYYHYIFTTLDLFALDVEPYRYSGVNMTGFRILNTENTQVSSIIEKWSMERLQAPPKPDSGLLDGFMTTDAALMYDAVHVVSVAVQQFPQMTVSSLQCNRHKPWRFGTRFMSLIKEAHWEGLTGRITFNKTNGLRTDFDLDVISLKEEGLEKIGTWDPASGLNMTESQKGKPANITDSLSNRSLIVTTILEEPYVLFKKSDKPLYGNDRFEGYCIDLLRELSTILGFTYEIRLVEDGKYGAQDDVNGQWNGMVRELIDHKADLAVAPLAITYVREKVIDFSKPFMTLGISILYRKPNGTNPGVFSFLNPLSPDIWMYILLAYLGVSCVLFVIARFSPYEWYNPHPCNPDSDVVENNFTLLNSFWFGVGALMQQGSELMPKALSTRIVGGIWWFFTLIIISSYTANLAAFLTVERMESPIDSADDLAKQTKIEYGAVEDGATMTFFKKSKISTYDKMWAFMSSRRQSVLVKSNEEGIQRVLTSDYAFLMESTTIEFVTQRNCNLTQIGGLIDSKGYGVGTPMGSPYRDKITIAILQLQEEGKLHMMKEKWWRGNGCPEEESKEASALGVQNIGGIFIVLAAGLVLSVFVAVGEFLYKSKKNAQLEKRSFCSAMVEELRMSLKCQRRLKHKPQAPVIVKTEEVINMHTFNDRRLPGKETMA
# Glutamate receptor 4 (Homo sapiens), P48058 [L505Y], sequence (P48058 whole entry L505Y): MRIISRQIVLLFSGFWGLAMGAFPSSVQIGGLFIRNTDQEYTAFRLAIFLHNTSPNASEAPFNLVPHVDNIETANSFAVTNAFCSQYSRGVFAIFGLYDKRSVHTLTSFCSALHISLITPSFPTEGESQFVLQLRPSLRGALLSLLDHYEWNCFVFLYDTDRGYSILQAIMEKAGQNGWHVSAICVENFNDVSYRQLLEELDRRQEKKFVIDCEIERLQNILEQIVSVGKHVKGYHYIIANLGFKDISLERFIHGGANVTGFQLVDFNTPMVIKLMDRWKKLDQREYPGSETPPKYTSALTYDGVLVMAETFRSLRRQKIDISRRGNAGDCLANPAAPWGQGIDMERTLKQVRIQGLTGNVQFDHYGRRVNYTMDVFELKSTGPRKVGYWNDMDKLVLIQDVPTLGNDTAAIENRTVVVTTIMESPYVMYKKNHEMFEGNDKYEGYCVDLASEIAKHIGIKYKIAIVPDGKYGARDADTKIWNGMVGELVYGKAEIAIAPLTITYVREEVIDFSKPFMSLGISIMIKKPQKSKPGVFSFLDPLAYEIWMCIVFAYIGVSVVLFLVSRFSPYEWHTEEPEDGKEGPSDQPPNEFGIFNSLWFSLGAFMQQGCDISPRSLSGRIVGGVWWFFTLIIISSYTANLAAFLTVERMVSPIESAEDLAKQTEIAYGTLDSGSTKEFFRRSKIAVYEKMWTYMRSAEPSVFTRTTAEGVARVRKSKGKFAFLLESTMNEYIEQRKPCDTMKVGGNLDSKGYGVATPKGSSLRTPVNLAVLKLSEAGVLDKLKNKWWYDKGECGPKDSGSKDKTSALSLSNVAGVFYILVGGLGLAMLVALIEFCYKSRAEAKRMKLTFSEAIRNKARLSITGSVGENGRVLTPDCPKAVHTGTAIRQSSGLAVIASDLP
compound,measurement,setting,value
CCN(CC)C(=O)Oc1ccc(C(=O)Nc2cccc(CCNS(=O)(=O)c3ccccc3)c2)cc1,inhibition,[1],90%
same,Ratio IC50,[2],< 6
same,inhibition,[3],30%
same,inhibition,[4],86%
same,IC50,[5],7.6 µM
same,inhibition,[6],92%
same,inhibition,[7],79%
same,residual activity,[8],85%
same,inhibition,[9],95%
same,inhibition,[10],0%
same,inhibition,[11],98%
same,inhibition,[12],0%
same,inhibition,[13],27%
same,inhibition,[14],80%
